For data set [1], the system named is PWR-1E. The data set can be described thus: Antiproliferative activity against human PWR-1E cells expressing androgen receptor and PSA assessed as decrease in cell viability after 3 days by WST assay. The settings on record: 72 h. It is filed as functional, cell-based. An outline of the steps: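 Non-malignant prostate epithelial PWR-1E (adenovirus 12/SV40-immortalized) was seeded at 5,000 per well. Cells were exposed for 3 days at 37 °C in a CO2 incubator to at least five concentrations, with DMSO as vehicle control. WST-1 reagent was then added for 3 h at 37 °C and absorbance read at 430 nm. IC50 came from linear inhibition, as the mean of triplicate determinations.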

The nature of data set [2]: Antiproliferative activity against human LNCaP95 cells expressing androgen receptor splice variants assessed as decrease in cell viability after 5 days by trypan blue exclusion assay. It is filed as functional, cell-based. The settings on record: LNCaP-95, 120 h.
The test system of data set [3] is PWR-1E. The data set can be described thus: Potency index, ratio of curcumin IC50 to test compound IC50 for human PWR-1E cells expressing androgen receptor and PSA. The format is functional.
Data set [4] deals with PC-3. Briefly: Induction of apoptosis in human PC3 cells assessed as late apoptotic/necrotic cells at 40 uM after 16 hrs by F2N12S/CYTOX AADvanced double staining-based flow cytometric method (reference value: 3%). The format is functional.
Data set [5] has as its system PC-3. The data set can be described thus: Induction of apoptosis in human PC3 cells assessed as late apoptotic/necrotic cells at 15 uM after 16 hrs by F2N12S/CYTOX AADvanced double staining-based flow cytometric method (reference value: 3%). It is filed as functional. Background: A flow cytometer gives signals particle by particle.
Data set [6] relates to CWR22R. The data set can be described thus: Antiproliferative activity against human 22Rv1 cells expressing androgen receptor splice variants assessed as decrease in cell viability after 5 days by trypan blue exclusion assay. It is filed as functional, cell-based. The settings on record: 22Rv1, 120 h.
Data set [7] is described as follows: Drug metabolism in human liver microsomes assessed as (1E,4E)-1-(1-sec-butyl-4-hydroxy-1H-imidazol-2-yl)-5-(2-methyl-4-(trifluoromethyl)thiazol-5-yl)penta-1,4-dien-3-one formation at 10 mM after 60 mins by UHPLC analysis. It is filed as ADME, microsome. In a few lines: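 Pooled human liver microsomes in potassium phosphate buffer (pH 7.4) with NADPH solutions A and B were preincubated for 5 min at 37 °C. Compound was then added from a 10 mM stock (3 μL into 300 μL total) and incubated 60 min at 37 °C. Reactions were quenched with an equal volume of methanol and centrifuged (10,000 × g, 4 min, 4 °C). Supernatant went to UHPLC–high-resolution MS for metabolite identification.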

Data set [8] has as its system PC-3. Briefly: Induction of apoptosis in human PC3 cells assessed as late apoptotic/necrotic cells at 5 uM after 16 hrs by F2N12S/CYTOX AADvanced double staining-based flow cytometric method (reference value: 3%). The format is functional.
Data set [9] concerns PC-3. Briefly: Cell cycle arrest in human PC3 cells assessed as accumulation at G2 phase at 5 uM after 16 hrs by propidium iodide staining-based flow cytometric method (reference value: 25 to 28%). It is filed as functional.
For data set [10], the system named is PC-3. The data set can be described thus: Induction of apoptosis in human PC3 cells assessed as viable cells at 5 uM after 16 hrs by F2N12S/CYTOX AADvanced double staining-based flow cytometric method (reference value: 95%). It is filed as functional. The settings on record: PC-3, 16 h, read-out: Activity.
Data set [11] relates to PC-3. Briefly: Induction of apoptosis in human PC3 cells assessed as early apoptotic cells at 5 uM after 16 hrs by F2N12S/CYTOX AADvanced double staining-based flow cytometric method (reference value: 2%). The format is functional.
Data set [12] is described as follows: Tmax in Sprague-Dawley rat at 10 mg/kg administered via oral gavage by HPLC-MS/MS analysis. It is filed as ADME, organism-based. The settings on record: in vivo.
In data set [13] the test system is PC-3. The data set can be described thus: Induction of apoptosis in human PC3 cells assessed as early apoptotic cells at 15 uM after 16 hrs by F2N12S/CYTOX AADvanced double staining-based flow cytometric method (reference value: 2%). It is filed as functional.
The nature of data set [14]: Retention time of the compound. The format is physicochemical.

The record followed here is ChEMBL document CHEMBL4190216, “Asymmetric 1,5-diarylpenta-1,4-dien-3-ones: Antiproliferative activity in prostate epithelial cell models and pharmacokinetic studies” (Eur J Med Chem, 2017).

By IC50 is commonly meant the point on the concentration scale where inhibition reaches its midpoint. One may read the Tmax as the time from dosing to the highest level.

`CCC(C)n1ccnc1/C=C/C(=O)/C=C/c1sc(C)nc1C(F)(F)F` (centres undefined): the results for the IC50 in data set [1], in data set [2] and in [6] were 110 nM, 370 nM and 850 nM, respectively. The “Ratio IC50” value in data set [3] worked out at 81. For the same compound, the Activity in data set [4] came to 53%; in data set [5] it was 33%; in data set [8], 39%; in data set [9] it was 18%; in data set [11] it was 11%; in data set [13] it was 13%. Moreover, in data set [7], the Drug metabolism entry is listed as “Metabolite_Detected”. The viability at 5 µM in [10] was 50%. Also, the Tmax in data set [12] was determined as 6 h. Further, the Retention_time in data set [14] worked out at 4.35 min.
